Test results as given in ChEMBL document CHEMBL1156747, “N3-arylmalonamides: a new series of thieno[3,2-b]pyridine based inhibitors of c-Met and VEGFR2 tyrosine kinases” (Bioorg Med Chem Lett, 2009).
Active and inactive are the calls of the source. The calls are words filed in the database; no cut-off is given here.

What was measured:
[1] = biological target: T1, Hepatocyte growth factor receptor (Homo sapiens, UniProt P08581); test: Inhibition of TPR-met autophosphorylation expressed in HEK293T cells after 150 mins by ELISA; type: cell-based; conditions: hek-293t
Summary of the method: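 293T clone stably expressing activated TPR-Met under a CMV promoter, exposed to compound dilutions for 150 min. Autophosphorylation measured in lysates by ELISA with anti-phosphotyrosine (4G10), HRP reporter antibody and chemiluminescent read-out. IC50 from 4-parameter fit of triplicate means.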
Target sequence in this assay (P08581 25-1390 limits assumed): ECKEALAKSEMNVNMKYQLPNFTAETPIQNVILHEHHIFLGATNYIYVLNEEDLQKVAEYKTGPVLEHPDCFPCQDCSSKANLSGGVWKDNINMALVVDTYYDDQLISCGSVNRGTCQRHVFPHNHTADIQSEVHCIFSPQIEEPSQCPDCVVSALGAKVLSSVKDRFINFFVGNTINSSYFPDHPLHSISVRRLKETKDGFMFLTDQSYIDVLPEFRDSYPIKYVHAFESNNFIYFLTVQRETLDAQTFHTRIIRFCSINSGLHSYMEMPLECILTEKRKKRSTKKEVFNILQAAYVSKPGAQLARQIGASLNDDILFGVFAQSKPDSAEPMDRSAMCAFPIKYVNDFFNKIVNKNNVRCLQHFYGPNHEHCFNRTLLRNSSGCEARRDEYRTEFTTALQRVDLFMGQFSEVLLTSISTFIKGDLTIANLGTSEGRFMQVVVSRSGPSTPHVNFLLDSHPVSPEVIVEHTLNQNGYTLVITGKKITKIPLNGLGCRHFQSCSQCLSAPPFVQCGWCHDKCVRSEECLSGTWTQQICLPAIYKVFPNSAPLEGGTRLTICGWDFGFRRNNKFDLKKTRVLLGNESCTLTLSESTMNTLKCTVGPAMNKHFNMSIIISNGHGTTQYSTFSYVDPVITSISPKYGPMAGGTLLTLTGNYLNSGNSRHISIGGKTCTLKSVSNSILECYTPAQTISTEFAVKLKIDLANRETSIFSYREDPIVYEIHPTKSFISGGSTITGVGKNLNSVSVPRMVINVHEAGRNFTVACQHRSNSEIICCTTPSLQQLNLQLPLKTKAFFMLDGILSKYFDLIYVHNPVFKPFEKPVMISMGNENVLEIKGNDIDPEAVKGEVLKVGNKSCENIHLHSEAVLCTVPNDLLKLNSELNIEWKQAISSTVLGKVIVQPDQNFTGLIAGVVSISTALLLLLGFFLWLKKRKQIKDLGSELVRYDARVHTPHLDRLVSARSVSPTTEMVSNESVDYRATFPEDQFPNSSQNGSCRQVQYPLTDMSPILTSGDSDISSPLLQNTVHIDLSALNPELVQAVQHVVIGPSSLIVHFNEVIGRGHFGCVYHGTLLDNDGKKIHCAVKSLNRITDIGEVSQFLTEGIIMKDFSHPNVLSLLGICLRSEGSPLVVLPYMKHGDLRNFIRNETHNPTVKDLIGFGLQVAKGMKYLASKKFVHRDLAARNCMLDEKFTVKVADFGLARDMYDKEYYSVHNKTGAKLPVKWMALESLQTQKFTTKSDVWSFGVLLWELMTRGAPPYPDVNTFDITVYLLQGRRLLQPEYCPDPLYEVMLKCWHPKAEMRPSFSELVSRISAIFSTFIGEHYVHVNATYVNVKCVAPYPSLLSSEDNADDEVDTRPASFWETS

[2] = biological target: T2, Vascular endothelial growth factor receptor 2 (Homo sapiens, UniProt P35968); test: Inhibition of GST-fused recombinant VEGFR2 expressed in baculovirus infected Sf9 cells after 30 mins by DELFIA assay
[3] = biological target: T1, Hepatocyte growth factor receptor; test: Inhibition of GST-fused recombinant C-met expressed in baculovirus infected high five cells after 30 mins by DELFIA assay
Summary of the method: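 GST-fused catalytic domains from baculovirus-infected cells, High Five for c-Met (MOI 1) and Sf9 for VEGFR2 (MOI 0.1). DELFIA on immobilized poly(Glu4,Tyr). Enzyme 25 nM (c-Met) or 5 nM (VEGFR2), pre-incubated 4 min on ice with inhibitor and Mg-ATP. Reaction at 30 °C, 30 min (c-Met) or 10 min (VEGFR2), stopped with EDTA. Europium anti-phosphotyrosine read by time-resolved fluorescence. Seven concentrations in triplicate; IC50 from four-parameter fit.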
Target sequence in this assay (P08581 whole entry): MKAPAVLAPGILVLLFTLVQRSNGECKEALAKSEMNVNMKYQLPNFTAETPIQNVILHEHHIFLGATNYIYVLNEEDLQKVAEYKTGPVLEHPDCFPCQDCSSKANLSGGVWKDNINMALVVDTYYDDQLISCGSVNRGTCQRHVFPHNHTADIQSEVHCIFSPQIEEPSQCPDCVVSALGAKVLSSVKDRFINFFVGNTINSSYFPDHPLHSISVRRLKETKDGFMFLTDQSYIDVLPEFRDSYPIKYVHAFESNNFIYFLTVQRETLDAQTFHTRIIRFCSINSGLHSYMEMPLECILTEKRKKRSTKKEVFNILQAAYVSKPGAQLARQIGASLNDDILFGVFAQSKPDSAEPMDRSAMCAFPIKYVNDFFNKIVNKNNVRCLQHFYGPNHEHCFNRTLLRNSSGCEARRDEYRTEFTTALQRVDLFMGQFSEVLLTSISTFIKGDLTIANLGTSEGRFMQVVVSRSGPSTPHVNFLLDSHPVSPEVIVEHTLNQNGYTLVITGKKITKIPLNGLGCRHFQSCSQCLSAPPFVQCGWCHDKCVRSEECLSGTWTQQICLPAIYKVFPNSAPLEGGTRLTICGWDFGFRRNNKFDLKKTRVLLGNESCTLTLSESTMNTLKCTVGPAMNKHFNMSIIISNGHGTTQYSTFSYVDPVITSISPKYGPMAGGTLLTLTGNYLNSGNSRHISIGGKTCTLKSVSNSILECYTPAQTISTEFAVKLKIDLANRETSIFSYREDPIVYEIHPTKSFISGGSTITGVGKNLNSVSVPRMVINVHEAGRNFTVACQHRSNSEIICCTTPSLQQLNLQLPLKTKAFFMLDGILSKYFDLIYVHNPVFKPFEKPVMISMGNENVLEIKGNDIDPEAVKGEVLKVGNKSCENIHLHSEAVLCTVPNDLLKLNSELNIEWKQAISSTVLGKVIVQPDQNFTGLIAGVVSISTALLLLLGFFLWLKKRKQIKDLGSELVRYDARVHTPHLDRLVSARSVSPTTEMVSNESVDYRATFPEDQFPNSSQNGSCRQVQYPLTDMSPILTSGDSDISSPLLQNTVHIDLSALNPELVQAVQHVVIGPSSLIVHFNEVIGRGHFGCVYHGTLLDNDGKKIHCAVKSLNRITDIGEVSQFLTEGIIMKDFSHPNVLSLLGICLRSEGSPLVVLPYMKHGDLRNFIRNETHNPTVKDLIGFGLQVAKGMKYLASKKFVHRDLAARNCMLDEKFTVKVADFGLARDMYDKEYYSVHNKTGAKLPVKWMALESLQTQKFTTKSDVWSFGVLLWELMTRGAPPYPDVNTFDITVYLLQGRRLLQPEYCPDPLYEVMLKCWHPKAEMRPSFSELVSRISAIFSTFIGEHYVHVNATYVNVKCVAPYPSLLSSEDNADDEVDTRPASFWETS

[4] = biological target: T2, Vascular endothelial growth factor receptor 2; test: Inhibition of VEGFR2 assessed as inhibition of ERK phosphorylation
Summary of the method: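 Cellular assay: ERK phosphorylation was measured after VEGF stimulation.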

HUVEC [5] = test: Antiangiogenic activity in HUVEC cells assessed as inhibition of VEGF-induced tubule growth at 100 nM; type: functional, cell-based; conditions: Homo sapiens
[6] = biological target: Cyclin-dependent kinase 2/cyclin E (Homo sapiens) (UniProt P24864+P24941+O96020); test: Inhibition of CDK2/Cyclin E at 100 nM by radiometric protein kinase assay; type: protein-complex assay
Summary of the method: (§1)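 Single-concentration kinase selectivity panel run as radiometric protein kinase assays by an outside screening service; percent inhibition reported.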

A549 [7] = test: Antitumor activity against human A549 cells xenografted model assessed as tumor growth inhibition at 40 mg/kg, po qd after 14 days; type: functional; conditions: A549, 336 h, read-out: TGI
HUVEC [8] = test: Antiangiogenic activity in HUVEC cells assessed as inhibition of VEGF-induced tubule growth; type: functional, cell-based; conditions: Homo sapiens
[9] = biological target: Receptor-type tyrosine-protein kinase FLT3 (Homo sapiens) (UniProt P36888); test: Inhibition of Flt3 at 100 nM by radiometric protein kinase assay; summary of the method: as §1
MKN-45 = test: Antitumor activity against human MKN45 cells xenografted model assessed as tumor growth inhibition at 40 mg/kg, po qd after 12 days; type: functional; conditions: MKN-45, 288 h, read-out: TGI
[10] = biological target: RAC-alpha serine/threonine-protein kinase (Homo sapiens) (UniProt P31749); test: Inhibition of PKBalpha at 100 nM by radiometric protein kinase assay; summary of the method: as §1
[11] = biological target: Platelet-derived growth factor receptor alpha (Homo sapiens) (UniProt P16234); test: Inhibition of PDGFRalpha at 100 nM by radiometric protein kinase assay; summary of the method: as §1
[12] = biological target: Aurora kinase A (Homo sapiens) (UniProt O14965); test: Inhibition of Aurora A at 100 nM by radiometric protein kinase assay; summary of the method: as §1
DU-145 = test: Inhibition of HGF-induced scattering in human DU145 cells; type: functional, cell-based
[13] = biological target: Inhibitor of nuclear factor kappa-B kinase subunit beta (Homo sapiens) (UniProt O14920); test: Inhibition of IKK-beta at 100 nM by radiometric protein kinase assay; summary of the method: as §1
[14] = biological target: Mast/stem cell growth factor receptor Kit (Homo sapiens) (UniProt P10721); test: Inhibition of c-Kit at 100 nM by radiometric protein kinase assay; summary of the method: as §1
HUVEC [15] = test: Antiproliferative activity against HUVEC cells assessed as inhibition of […] proliferation; type: functional, cell-based; conditions: Homo sapiens
[16] = Tmax in rat at 4.28 to 4.98 mg/kg, po; type: ADME, organism-based; parameters: dose 4.28-4.98 mg/kg, route oral; conditions: in vivo
Summary of the method: (§2)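 Rat pharmacokinetics with intravenous dosing at 2.17–2.86 mg/kg and oral dosing at 4.28–4.98 mg/kg. Oral Cmax and AUC normalised per mg/kg.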

[17] = biological target: Glycogen synthase kinase-3 beta (Homo sapiens) (UniProt P49841); test: Inhibition of GSK3-beta at 100 nM by radiometric protein kinase assay; summary of the method: as §1
[18] = Antitumor activity against human U87MG cells xenografted model assessed as tumor growth inhibition at 40 mg/kg, po qd after 10 days; type: functional, U-87MG ATCC; conditions: U-87 MG, 240 h, read-out: TGI
[19] = biological target: Vascular endothelial growth factor receptor 3 (Homo sapiens) (UniProt P35916); test: Inhibition of VEGFR3 at 100 nM by radiometric protein kinase assay; summary of the method: as §1
[20] = biological target: Proto-oncogene tyrosine-protein kinase Src (Homo sapiens) (UniProt P12931); test: Inhibition of c-SRC at 100 nM by radiometric protein kinase assay; summary of the method: as §1
[21] = Half life in rat at 2.17 to 2.86 mg/kg, iv; type: ADME, organism-based; parameters: dose 2.17-2.86 mg/kg, route intravenous; conditions: in vivo; summary of the method: as §2
Rattus norvegicus = test: Cmax in rat at 4.28 to 4.98 mg/kg, po; type: ADME, organism-based; parameters: dose 4.28-4.98 mg/kg, route oral; conditions: in vivo; summary of the method: as §2
[22] = biological target: Vascular endothelial growth factor receptor 1 (Homo sapiens) (UniProt P17948); test: Inhibition of VEGFR1 at 100 nM by radiometric protein kinase assay; summary of the method: as §1
[23] = Oral bioavailability in rat at 4.28 to 4.98 mg/kg; type: ADME, organism-based; conditions: in vivo; summary of the method: as §2
[24] = Clearance in rat at 2.17 to 2.86 mg/kg, iv and 4.28 to 4.98 mg/kg, po; type: ADME, organism-based; conditions: in vivo; summary of the method: as §2
[25] = biological target: Angiopoietin-1 receptor (Homo sapiens) (UniProt Q02763); test: Inhibition of […] at 100 nM by radiometric protein kinase assay; summary of the method: as §1
[26] = biological target: Epidermal growth factor receptor (Homo sapiens) (UniProt P00533); test: Inhibition of EGFR at 100 nM by radiometric protein kinase assay; summary of the method: as §1
A549 [27] = test: Inhibition of HGF-induced cell migration in human A549 cells by wound healing assay; type: functional, cell-based
[28] = biological target: Ephrin type-B receptor 4 (Homo sapiens) (UniProt P54760); test: Inhibition of EphB4 at 100 nM by radiometric protein kinase assay; summary of the method: as §1
[29] = Volume of distribution at steady state in rat at 2.17 to 2.86 mg/kg, iv and 4.28 to 4.98 mg/kg, po; type: ADME, organism-based; conditions: in vivo, read-out: Vdss; summary of the method: as §2

T2 sequence (P35968 whole entry, the tested form may be a part): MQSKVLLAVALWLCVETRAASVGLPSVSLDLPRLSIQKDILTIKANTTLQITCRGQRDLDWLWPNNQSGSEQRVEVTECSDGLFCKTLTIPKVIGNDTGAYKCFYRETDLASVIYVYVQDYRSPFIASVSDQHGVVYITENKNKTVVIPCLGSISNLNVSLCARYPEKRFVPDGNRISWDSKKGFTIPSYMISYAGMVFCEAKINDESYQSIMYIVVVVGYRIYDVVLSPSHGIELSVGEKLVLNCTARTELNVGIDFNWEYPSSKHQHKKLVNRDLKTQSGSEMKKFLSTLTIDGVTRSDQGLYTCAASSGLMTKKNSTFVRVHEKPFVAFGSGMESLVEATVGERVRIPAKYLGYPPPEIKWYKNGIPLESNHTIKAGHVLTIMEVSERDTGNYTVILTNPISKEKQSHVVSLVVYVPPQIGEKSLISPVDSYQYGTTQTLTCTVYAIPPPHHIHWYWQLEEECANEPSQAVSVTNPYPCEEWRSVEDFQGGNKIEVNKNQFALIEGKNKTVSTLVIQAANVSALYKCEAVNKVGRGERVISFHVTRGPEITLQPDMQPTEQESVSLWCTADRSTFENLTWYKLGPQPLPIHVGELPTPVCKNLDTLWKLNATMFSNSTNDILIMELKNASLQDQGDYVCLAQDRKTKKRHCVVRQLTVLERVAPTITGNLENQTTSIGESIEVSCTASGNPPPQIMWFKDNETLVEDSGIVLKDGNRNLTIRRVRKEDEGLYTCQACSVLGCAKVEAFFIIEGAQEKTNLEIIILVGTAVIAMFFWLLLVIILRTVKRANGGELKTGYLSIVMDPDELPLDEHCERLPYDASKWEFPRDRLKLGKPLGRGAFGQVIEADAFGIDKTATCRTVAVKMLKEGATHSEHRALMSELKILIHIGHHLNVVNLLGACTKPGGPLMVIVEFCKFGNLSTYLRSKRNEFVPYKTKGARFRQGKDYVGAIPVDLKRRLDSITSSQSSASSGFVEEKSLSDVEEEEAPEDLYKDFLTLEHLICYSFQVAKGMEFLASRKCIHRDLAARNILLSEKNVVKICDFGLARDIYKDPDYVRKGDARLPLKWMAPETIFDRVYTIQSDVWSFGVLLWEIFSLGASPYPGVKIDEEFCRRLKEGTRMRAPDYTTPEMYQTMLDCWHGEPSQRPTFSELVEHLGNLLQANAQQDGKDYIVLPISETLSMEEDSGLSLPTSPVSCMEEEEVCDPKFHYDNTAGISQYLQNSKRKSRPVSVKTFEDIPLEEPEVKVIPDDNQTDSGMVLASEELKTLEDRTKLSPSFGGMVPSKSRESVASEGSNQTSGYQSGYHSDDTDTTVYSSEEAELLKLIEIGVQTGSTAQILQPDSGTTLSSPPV
Sequence of Mast/stem cell growth factor receptor Kit (Homo sapiens) (P10721 whole entry): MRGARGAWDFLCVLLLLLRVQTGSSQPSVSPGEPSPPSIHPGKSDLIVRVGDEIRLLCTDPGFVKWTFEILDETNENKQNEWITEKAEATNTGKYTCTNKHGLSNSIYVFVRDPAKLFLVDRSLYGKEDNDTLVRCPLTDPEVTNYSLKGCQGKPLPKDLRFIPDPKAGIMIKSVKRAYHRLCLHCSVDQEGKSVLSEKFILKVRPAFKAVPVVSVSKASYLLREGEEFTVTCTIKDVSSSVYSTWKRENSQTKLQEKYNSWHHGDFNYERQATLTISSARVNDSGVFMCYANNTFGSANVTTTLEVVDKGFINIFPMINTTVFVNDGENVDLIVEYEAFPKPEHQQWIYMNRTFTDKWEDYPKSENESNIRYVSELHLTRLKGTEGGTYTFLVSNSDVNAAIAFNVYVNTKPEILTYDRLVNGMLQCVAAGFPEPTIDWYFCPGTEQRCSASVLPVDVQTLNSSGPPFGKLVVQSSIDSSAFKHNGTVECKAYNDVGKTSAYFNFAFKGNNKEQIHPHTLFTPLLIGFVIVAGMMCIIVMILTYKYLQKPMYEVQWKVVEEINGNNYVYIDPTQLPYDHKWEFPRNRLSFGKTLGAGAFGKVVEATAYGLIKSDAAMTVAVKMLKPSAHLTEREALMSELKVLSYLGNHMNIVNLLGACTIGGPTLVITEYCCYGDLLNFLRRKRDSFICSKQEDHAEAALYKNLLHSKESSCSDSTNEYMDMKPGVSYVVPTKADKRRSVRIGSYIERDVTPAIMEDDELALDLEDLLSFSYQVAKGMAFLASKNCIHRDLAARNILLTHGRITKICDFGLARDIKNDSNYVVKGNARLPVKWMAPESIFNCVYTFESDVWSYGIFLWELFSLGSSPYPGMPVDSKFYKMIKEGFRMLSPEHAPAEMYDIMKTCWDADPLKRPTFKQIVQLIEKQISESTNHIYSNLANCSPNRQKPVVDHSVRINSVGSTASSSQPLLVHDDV

CN(C)[C@@H]1CCN(C(=O)c2cc3nccc(Oc4ccc(NC(=O)CC(=O)Nc5ccccc5)cc4F)c3s2)C1
IC50 [1]: 560 nM

CCn1cnc(-c2cc3nccc(Oc4ccc(NC(=O)CC(=O)Nc5cccc(F)c5)cc4F)c3s2)c1
IC50 [2]: 10 nM
IC50 [3]: 52 nM
IC50 [1]: 870 nM

CCn1cnc(-c2cc3nccc(Oc4ccc(NC(=O)CC(=O)Nc5ccccc5OC)cc4F)c3s2)c1
IC50 [1]: 44 nM

CCn1cnc(-c2cc3nccc(Oc4ccc(NC(=O)CC(=O)Nc5ccccc5F)cc4F)c3s2)c1
IC50 [3]: 32 nM
IC50 [1]: 35 nM

CCn1cnc(-c2cc3nccc(Oc4ccc(NC(=O)CC(=O)Nc5ccccc5O)cc4F)c3s2)c1
IC50 [3]: 26 nM
IC50 [1]: 600 nM

CCn1cnc(-c2cc3nccc(Oc4ccc(NC(=O)CC(=O)NC5CCCCC5)cc4F)c3s2)c1
IC50 [2]: 10 nM
IC50 [3]: 52 nM
IC50 [1]: 590 nM

CCn1cnc(-c2cc3nccc(Oc4ccc(NC(=O)C5(C(=O)Nc6ccccc6F)CC5)cc4F)c3s2)c1
IC50 [3]: 38 nM
IC50 [1]: 120 nM

CCn1cnc(-c2cc3nccc(Oc4ccc(NC(=O)CC(=O)Nc5ccccc5C(F)(F)F)cc4F)c3s2)c1
IC50 [3]: 91 nM
IC50 [1]: 150 nM

CN(C)CCn1cnc(C(=O)c2cc3nccc(Oc4ccc(NC(=O)CC(=O)Nc5ccccc5)cc4F)c3s2)c1
IC50 [3]: 20 nM
IC50 [1]: 190 nM

CCn1cnc(-c2cc3nccc(Oc4ccc(NC(=O)CC(=O)Nc5ccc(F)cc5)cc4F)c3s2)c1
IC50 [3]: 24 nM

O=C(O)Cn1cnc(C(=O)c2cc3nccc(Oc4ccc(NC(=O)CC(=O)Nc5ccccc5)cc4F)c3s2)c1
IC50 [3]: 36 nM
IC50 [1]: > 5000 nM

CCn1cnc(-c2cc3nccc(Oc4ccc(NC(=O)C5(C(=O)Nc6ccccc6)CC5)cc4F)c3s2)c1
IC50 [4]: 1 nM
Activity (HUVEC [5]): Active
inhibition [6]: < 5%
inhibition in vivo at 40 mg/kg (A549 [7]): 54%
IC50 (HUVEC [8]): < 3 nM
inhibition [9]: 100%
inhibition in vivo at 40 mg/kg (MKN-45): 101%
inhibition [10]: < 5%
inhibition [11]: 99%
inhibition [12]: 96%
IC50 [3]: 24 nM
IC50 (DU-145): 40 nM
inhibition [13]: < 5%
inhibition [14]: 99%
IC50 (HUVEC [15]): 0.3 nM
IC50 [1]: 4 nM
Tmax [16]: 2 h
inhibition [17]: < 5%
inhibition in vivo at 40 mg/kg [18]: 70%
inhibition [19]: 97%
inhibition [20]: 93%
half-life [21]: 186 min
Cmax normalised (Rattus norvegicus): 0.1 µM/mg/kg
inhibition [22]: 98%
bioavailability [23]: 33%
clearance [24]: 16.5 mL/min/kg
inhibition [25]: 100%
inhibition [26]: < 5%
IC50 (A549 [27]): 220 nM
inhibition [28]: 95%
Vd [29]: 2.2 L/kg

CCn1cnc(C(=O)c2cc3nccc(Oc4ccc(NC(=O)CC(=O)Nc5ccccc5)cc4F)c3s2)c1
IC50 [3]: 19 nM
IC50 [1]: 180 nM
Tmax [16]: 5.7 h
half-life [21]: 156 min
Cmax normalised (Rattus norvegicus): 0.18 µM/mg/kg
bioavailability [23]: 12%
clearance [24]: 5.5 mL/min/kg
Vd [29]: 0.82 L/kg

CCn1cnc(-c2cc3nccc(Oc4ccc(NC(=O)CC(=O)N(C)c5ccccc5)cc4F)c3s2)c1
IC50 [3]: 33 nM
IC50 [1]: 31 nM
Tmax [16]: 0.5 h
half-life [21]: 54.6 min
Cmax normalised (Rattus norvegicus): 0.29 µM/mg/kg
bioavailability [23]: 60%
clearance [24]: 8.67 mL/min/kg
Vd [29]: 0.33 L/kg

Cn1cnc(C(=O)c2cc3nccc(Oc4ccc(NC(=O)CC(=O)Nc5ccccc5)cc4F)c3s2)c1
IC50 [3]: 25 nM
IC50 [1]: 340 nM

O=C(CC(=O)Nc1ccc(Oc2ccnc3cc(C(=O)N4CCCC4)sc23)c(F)c1)Nc1ccccc1
IC50 [1]: 2000 nM

Cn1ccnc1C(=O)c1cc2nccc(Oc3ccc(NC(=O)CC(=O)Nc4ccccc4)cc3F)c2s1
IC50 [3]: 36 nM
IC50 [1]: 40 nM
